# Measurements as given in ChEMBL document CHEMBL3044889, “Synthesis and quantitative structure-activity relationship (QSAR) study of novel 4-acyloxypodophyllotoxin derivatives modified in the A and C rings as insecticidal agents” (2013).
# Key:
# Assay type in all cases: functional
# Mythimna separata [1] = assay: Insecticidal activity against pre-third-instar larvae of Mythimna separata (Oriental armyworm) assessed as corrected mortality rate at 1 mg/ml measured after 35 days by the leaf-dipping method; settings: 840 h
# Procedure, shortened: (§1)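 Test solutions 1 mg/mL in acetone; fresh wheat leaves dipped 3 s, air-dried indoors; acetone-only leaves as blank control. Ten larvae per dish fed treated leaves, topped up if consumed; untreated fresh leaves from 48 h until adult emergence. Held at 25 ± 2 °C, RH 65-80%, 12 h/12 h light/dark. Corrected mortality = (T − C) × 100/(1 − C).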
# Mythimna separata [2] = assay: Insecticidal activity against pre-third-instar larvae of Mythimna separata (Oriental armyworm) assessed as corrected mortality rate at 1 mg/ml measured after 20 days by the leaf-dipping method; settings: 480 h; procedure, shortened: as §1
# Mythimna separata [3] = assay: Insecticidal activity against pre-third-instar larvae of Mythimna separata (Oriental armyworm) assessed as corrected mortality rate at 1 mg/ml measured after 10 days by the leaf-dipping method; settings: 240 h; procedure, shortened: as §1
compound,measurement,setting,value
COc1cc2c(cc1OC)[C@H](OC(C)=O)[C@H]1COC(=O)[C@@H]1[C@@H]2c1cc(OC)c(OC)c(OC)c1,mortality at 1000 µg/mL,Mythimna separata [1],36.7%
same,mortality at 1000 µg/mL,Mythimna separata [2],23.3%
same,mortality at 1000 µg/mL,Mythimna separata [3],10%
COc1cc2c(cc1OC)[C@H](OC(=O)CCl)[C@H]1COC(=O)[C@@H]1[C@@H]2c1cc(OC)c(OC)c(OC)c1,mortality at 1000 µg/mL,Mythimna separata [1],26.7%
same,mortality at 1000 µg/mL,Mythimna separata [2],13.3%
same,mortality at 1000 µg/mL,Mythimna separata [3],0%
CCCC(=O)O[C@H]1c2cc(OC)c(OC)cc2[C@@H](c2cc(OC)c(OC)c(OC)c2)[C@H]2C(=O)OC[C@@H]21,mortality at 1000 µg/mL,Mythimna separata [1],33.3%
same,mortality at 1000 µg/mL,Mythimna separata [2],20%
same,mortality at 1000 µg/mL,Mythimna separata [3],6.7%
CCCCCC(=O)O[C@H]1c2cc(OC)c(OC)cc2[C@@H](c2cc(OC)c(OC)c(OC)c2)[C@H]2C(=O)OC[C@@H]21,mortality at 1000 µg/mL,Mythimna separata [1],36.7%
same,mortality at 1000 µg/mL,Mythimna separata [2],23.3%
same,mortality at 1000 µg/mL,Mythimna separata [3],6.7%
CCCCCCCC(=O)O[C@H]1c2cc(OC)c(OC)cc2[C@@H](c2cc(OC)c(OC)c(OC)c2)[C@H]2C(=O)OC[C@@H]21,mortality at 1000 µg/mL,Mythimna separata [1],53.3%
same,mortality at 1000 µg/mL,Mythimna separata [2],30%
same,mortality at 1000 µg/mL,Mythimna separata [3],10%
COc1cc2c(cc1OC)[C@H](OC(=O)Cc1ccccc1)[C@H]1COC(=O)[C@@H]1[C@@H]2c1cc(OC)c(OC)c(OC)c1,mortality at 1000 µg/mL,Mythimna separata [1],26.7%
same,mortality at 1000 µg/mL,Mythimna separata [2],13.3%
same,mortality at 1000 µg/mL,Mythimna separata [3],3.3%
COc1cc2c(cc1OC)[C@H](OC(=O)Cc1cccc3ccccc13)[C@H]1COC(=O)[C@@H]1[C@@H]2c1cc(OC)c(OC)c(OC)c1,mortality at 1000 µg/mL,Mythimna separata [1],60%
same,mortality at 1000 µg/mL,Mythimna separata [2],26.7%
same,mortality at 1000 µg/mL,Mythimna separata [3],10%
COc1cc2c(cc1OC)[C@H](OC(=O)c1ccccc1)[C@H]1COC(=O)[C@@H]1[C@@H]2c1cc(OC)c(OC)c(OC)c1,mortality at 1000 µg/mL,Mythimna separata [1],36.7%
same,mortality at 1000 µg/mL,Mythimna separata [2],26.7%
same,mortality at 1000 µg/mL,Mythimna separata [3],10%
COc1cc2c(cc1OC)[C@H](OC(=O)c1ccc(C)cc1)[C@H]1COC(=O)[C@@H]1[C@@H]2c1cc(OC)c(OC)c(OC)c1,mortality at 1000 µg/mL,Mythimna separata [1],33.3%
same,mortality at 1000 µg/mL,Mythimna separata [2],16.7%
same,mortality at 1000 µg/mL,Mythimna separata [3],6.7%
COc1cc2c(cc1OC)[C@H](OC(=O)c1cccc(Cl)c1)[C@H]1COC(=O)[C@@H]1[C@@H]2c1cc(OC)c(OC)c(OC)c1,mortality at 1000 µg/mL,Mythimna separata [1],50%
same,mortality at 1000 µg/mL,Mythimna separata [2],23.3%
same,mortality at 1000 µg/mL,Mythimna separata [3],3.3%
COc1cc2c(cc1OC)[C@H](OC(=O)c1ccc([N+](=O)[O-])cc1)[C@H]1COC(=O)[C@@H]1[C@@H]2c1cc(OC)c(OC)c(OC)c1,mortality at 1000 µg/mL,Mythimna separata [1],46.7%
same,mortality at 1000 µg/mL,Mythimna separata [2],13.3%
same,mortality at 1000 µg/mL,Mythimna separata [3],3.3%
COc1cc2c(cc1OC)[C@H](OC(=O)c1cccc([N+](=O)[O-])c1)[C@H]1COC(=O)[C@@H]1[C@@H]2c1cc(OC)c(OC)c(OC)c1,mortality at 1000 µg/mL,Mythimna separata [1],36.7%
same,mortality at 1000 µg/mL,Mythimna separata [2],16.7%
same,mortality at 1000 µg/mL,Mythimna separata [3],3.3%
CCCC(=O)O[C@@H]1c2cc(OC)c(OC)cc2[C@@H](c2cc(OC)c(OC)c(OC)c2)[C@H]2C(=O)OC[C@@H]21,mortality at 1000 µg/mL,Mythimna separata [1],36.7%
same,mortality at 1000 µg/mL,Mythimna separata [2],10%
same,mortality at 1000 µg/mL,Mythimna separata [3],3.3%
CCCCCC(=O)O[C@@H]1c2cc(OC)c(OC)cc2[C@@H](c2cc(OC)c(OC)c(OC)c2)[C@H]2C(=O)OC[C@@H]21,mortality at 1000 µg/mL,Mythimna separata [1],43.3%
same,mortality at 1000 µg/mL,Mythimna separata [2],26.7%
same,mortality at 1000 µg/mL,Mythimna separata [3],23.3%
COc1cc2c(cc1OC)[C@@H](OC(=O)Cc1ccccc1)[C@H]1COC(=O)[C@@H]1[C@@H]2c1cc(OC)c(OC)c(OC)c1,mortality at 1000 µg/mL,Mythimna separata [1],33.3%
same,mortality at 1000 µg/mL,Mythimna separata [2],16.7%
same,mortality at 1000 µg/mL,Mythimna separata [3],10%
COc1cc2c(cc1OC)[C@@H](OC(=O)Cc1cccc3ccccc13)[C@H]1COC(=O)[C@@H]1[C@@H]2c1cc(OC)c(OC)c(OC)c1,mortality at 1000 µg/mL,Mythimna separata [1],50%
same,mortality at 1000 µg/mL,Mythimna separata [2],20%
same,mortality at 1000 µg/mL,Mythimna separata [3],13.3%
COc1cc2c(cc1OC)[C@@H](OC(=O)c1cccc([N+](=O)[O-])c1)[C@H]1COC(=O)[C@@H]1[C@@H]2c1cc(OC)c(OC)c(OC)c1,mortality at 1000 µg/mL,Mythimna separata [1],36.7%
same,mortality at 1000 µg/mL,Mythimna separata [2],26.7%
same,mortality at 1000 µg/mL,Mythimna separata [3],10%
CCCCCC(=O)O[C@@H]1c2cc(OCc3ccccc3)c(OCc3ccccc3)cc2[C@@H](c2cc(OC)c(OC)c(OC)c2)[C@H]2C(=O)OC[C@@H]21,mortality at 1000 µg/mL,Mythimna separata [1],33.3%
same,mortality at 1000 µg/mL,Mythimna separata [2],13.3%
same,mortality at 1000 µg/mL,Mythimna separata [3],10%
COc1cc([C@@H]2c3cc(OCc4ccccc4)c(OCc4ccccc4)cc3[C@@H](OC(=O)Cc3ccccc3)[C@H]3COC(=O)[C@H]23)cc(OC)c1OC,mortality at 1000 µg/mL,Mythimna separata [1],40%
same,mortality at 1000 µg/mL,Mythimna separata [2],16.7%
same,mortality at 1000 µg/mL,Mythimna separata [3],3.3%
COc1cc([C@@H]2c3cc(OCc4ccccc4)c(OCc4ccccc4)cc3[C@@H](OC(=O)Cc3cccc4ccccc34)[C@H]3COC(=O)[C@H]23)cc(OC)c1OC,mortality at 1000 µg/mL,Mythimna separata [1],33.3%
same,mortality at 1000 µg/mL,Mythimna separata [2],26.7%
same,mortality at 1000 µg/mL,Mythimna separata [3],3.3%
COc1cc([C@@H]2c3cc(OCc4ccccc4)c(OCc4ccccc4)cc3[C@@H](OC(=O)c3cccc([N+](=O)[O-])c3)[C@H]3COC(=O)[C@H]23)cc(OC)c1OC,mortality at 1000 µg/mL,Mythimna separata [1],33.3%
same,mortality at 1000 µg/mL,Mythimna separata [2],6.7%
same,mortality at 1000 µg/mL,Mythimna separata [3],3.3%
"COc1cc([C@@H]2c3cc(OCc4ccccc4)c(OCc4ccccc4)cc3[C@H](O)[C@H]3COC(=O)[C@H]23)cc(OC)c1OC [6,7-O,O-DEMETHYLENE-6,7-O,O-DIBENZYLPODOPHYLLOTOXIN]",mortality at 1000 µg/mL,Mythimna separata [1],33.3%
same,mortality at 1000 µg/mL,Mythimna separata [2],33.3%
same,mortality at 1000 µg/mL,Mythimna separata [3],10%
"COc1cc2c(cc1OC)[C@@H](O)[C@H]1COC(=O)[C@@H]1[C@@H]2c1cc(OC)c(OC)c(OC)c1 [6,7-O,O-DEMETHYLENE-6,7-O,O-DIMETHYLEPIPODOPHYLLOTOXIN]",mortality at 1000 µg/mL,Mythimna separata [1],40%
same,mortality at 1000 µg/mL,Mythimna separata [2],23.3%
same,mortality at 1000 µg/mL,Mythimna separata [3],16.7%
"COc1cc2c(cc1OC)[C@H](O)[C@H]1COC(=O)[C@@H]1[C@@H]2c1cc(OC)c(OC)c(OC)c1 [6,7-O,O-DEMETHYLENE-6,7-O,O-DIMETHYLPODOPHYLLOTOXIN]",mortality at 1000 µg/mL,Mythimna separata [1],36.7%
same,mortality at 1000 µg/mL,Mythimna separata [2],23.3%
same,mortality at 1000 µg/mL,Mythimna separata [3],0%
"COc1cc([C@@H]2c3cc(O)c(O)cc3[C@H](O)[C@H]3COC(=O)[C@H]23)cc(OC)c1OC [6,7-O,O-DEMETHYLENEPODOPHYLLOTOXIN]",mortality at 1000 µg/mL,Mythimna separata [1],23.3%
same,mortality at 1000 µg/mL,Mythimna separata [2],6.7%
same,mortality at 1000 µg/mL,Mythimna separata [3],0%
COc1cc([C@@H]2c3cc4c(cc3[C@H](O)[C@H]3COC(=O)[C@H]23)OCO4)cc(OC)c1OC [PODOFILOX],mortality at 1000 µg/mL,Mythimna separata [1],40%
same,mortality at 1000 µg/mL,Mythimna separata [2],23.3%
same,mortality at 1000 µg/mL,Mythimna separata [3],13.3%
CC(=O)O[C@@H]1C[C@H](O)[C@@]23CO[C@@H](O)[C@]1(C)[C@@H]2C[C@@H](O)[C@]1(C)[C@@H]3C(=O)[C@H](OC(C)=O)[C@@]2(C)[C@H](c3ccoc3)C[C@H]3O[C@]321 [TOOSENDANIN],mortality at 1000 µg/mL,Mythimna separata [1],50%
same,mortality at 1000 µg/mL,Mythimna separata [2],20%
same,mortality at 1000 µg/mL,Mythimna separata [3],10%
